Screening data (PubChem)
Sampled rows, rich in hits. Any-hit rate of the full collection: about 2.3%.
PLC-gamma1 inh: blocks human PLC-gamma1 enzyme activity. purified PLC-gamma1, fluorogenic substrate, fluorescence. inhibition, % at 12.2 µM. 370,000 compounds, 0.84% hits
ADAM17 inh: ADAM17 inhibition, QFRET primary screen | recombinant ADAM17, EDANS/DABCYL FRET peptide cleavage | AID 720648 | P78536 | 370,000 compounds, 0.83% hits | inhibition, % at 6.95 µM;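 active means inhibition above the mean of compounds lying between control limits plus 3 SD, set per campaign, cut at about 8.5% in these data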;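 further: 0% = DMSO-only wells as the low control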
ADAM10 inh: inhibits human ADAM10. 370,000 compounds, 0.62% hits. O14672. AID 720582. recombinant ADAM10, EDANS/DABCYL FRET peptide cleavage, 3 h. inhibition, % at 7 µM;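 active means inhibition above a per-campaign cutoff equal to the mean of compounds falling between control-based bounds plus 3 SD, cut at about 20% in these data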;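 further: 0% = DMSO wells while the 100% control is not disclosed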
PLCb3 inh: blocks human PLC-beta3 enzyme activity; 370,000 compounds, 0.18% hits; Purified PLC-beta3, fluorogenic substrate, fluorescence; inhibition, % at 12.2 µM; Q01970; in the data active means inhibition above about 11%;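 further: 0% = median of compound wells on plate and 100% = full blocker control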
DDE Tn6 FP inh: disrupts Tn6 cyclic peptide binding to fibrin D-Dimer-E complex; Fibrin DD(E) TRITC-Tn6 fluorescence polarization displacement; inhibition, % at 8.3 µM; 370,000 compounds, 0.21% hits; AID 720509;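 active means inhibition above a per-campaign cutoff: mean of compounds within control limits plus 3 SD, cut at about 15% in these data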;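 further: 0% = median of all compound wells on the plate and 100% = blocking peptide control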
Tn7 DDE FP: inhibitors of Tn7 peptide binding to human fibrin DD(E); FP displacement of FITC-Tn7 peptide from fibrin DD(E); 0% = median of compound wells per plate; inhibition, % at 8.3 µM; 370,000 compounds, 0.13% hits;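 active means inhibition above the mean of compounds falling within the control limits plus 3 SD of them, cut at about 14% in these data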;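 further: 0% = plate median of compound wells and 100% = 10 µM Aha-Tn7 peptide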
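Also added: labelled Tn7 tracer, 0.1 µM; Assay system: human fibrin DD(E) protein; Amount: 2 µM fibrin DD(E); Schedule: 10 min compound pre-incubation, 3 h probe incubation at room temperature; Repeats: one replicate per compound; Read-out basis: percent inhibition; Measured by: fluorescence polarization of the labelled Tn7 tracer.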
PLCgamma1 ctr: counter-screen for PLC-beta3 inhibitors: inhibitors of human PLC-gamma1 | inhibition, % at 12.3 µM | shares compounds with PLC-gamma1 inh | 3,300 compounds, 3.1% hits | AID 743258 | purified PLC-gamma1, fluorogenic substrate, fluorescence
PLCbeta3 conf: human PLC-beta3 inhibition, confirmation; purified PLC-beta3, fluorogenic substrate fluorescence; shares compounds with PLC-gamma1 inh; 3,300 compounds, 1% hits; inhibition, % at 12.3 µM; in the data active means inhibition above about 11%
Numbers without * were called inactive. Unless noted, no stated cut-off is given here; in the data, active means inhibition above about 9.5%; inactive means the rest.

Screening CCCCOC(=O)n1c(=O)oc2cc(S(=O)(=O)N3CCCCC3)ccc21 returned PLC-gamma1 inh 11.4*, ADAM17 inh 3.3, ADAM10 inh 13.1, PLCb3 inh 0.7, DDE Tn6 FP inh -6.3, Tn7 DDE FP -8.1, PLCgamma1 ctr -2.8 and PLCbeta3 conf -1.4.
CCCCNC(=O)CSc1nc2ccccc2c(=O)n1CC1COc2ccccc2O1 (centres undefined) was read as PLC-gamma1 inh 13.1*, ADAM17 inh 5.9, ADAM10 inh 16.6, PLCb3 inh 7.3, DDE Tn6 FP inh -5.5, Tn7 DDE FP -2.3, PLCgamma1 ctr 3.1 and PLCbeta3 conf 1.6.
Screening CC(=O)Nc1ccc(S(=O)(=O)NCc2cn3ccsc3n2)cc1 returned PLC-gamma1 inh 10.9*, ADAM17 inh 4.1, ADAM10 inh 6.8, PLCb3 inh 11.2*, DDE Tn6 FP inh 2.6, Tn7 DDE FP -0.6, PLCgamma1 ctr -9.7 and PLCbeta3 conf -1.5.
COCCN(C(=O)C1CCC1)c1c(N)n(CC(C)C)c(=O)[nH]c1=O was read as PLC-gamma1 inh -1.1, ADAM17 inh -2.6, ADAM10 inh -6.4, PLCb3 inh -1.5, DDE Tn6 FP inh -6.3 and Tn7 DDE FP -1.8.
For CC(C)CCN(C)C1CCN(C(=O)Nc2ccccc2)CC1 the results were PLC-gamma1 inh -2.2, ADAM17 inh -1.5, ADAM10 inh -8.1, PLCb3 inh 2.8, DDE Tn6 FP inh -0.8 and Tn7 DDE FP 9.4.
Screening COc1c(C)cc(C(=O)C2CCCN(C(=O)/C=C/c3ccccn3)C2)cc1C (centres undefined) returned PLC-gamma1 inh 11.2*, ADAM17 inh 1.6, ADAM10 inh 11.1, PLCb3 inh 10.6*, DDE Tn6 FP inh -9.8, Tn7 DDE FP -3.9, PLCgamma1 ctr -4.2 and PLCbeta3 conf -5.3.
For CC(C)Oc1ccc(CN2CCC2(C)C(=O)Nc2ccc3c(c2)OCO3)cc1 (centres undefined) the results were PLC-gamma1 inh 12.4*, ADAM17 inh 8.4, ADAM10 inh 8.9, PLCb3 inh 8.2, DDE Tn6 FP inh -0.6, Tn7 DDE FP -2.0, PLCgamma1 ctr -0.9 and PLCbeta3 conf 4.8.
For c1ccc(Cn2c(SCC3CCCCC3)nnc2-c2cccnc2)cc1 the results were PLC-gamma1 inh -1.9, ADAM17 inh -3.3, ADAM10 inh 0.5, PLCb3 inh -2.1, DDE Tn6 FP inh -4.5 and Tn7 DDE FP 6.0.
For CCCCCc1c(-c2cccc(Cl)c2)ncn1CCc1ccccc1OC the results were PLC-gamma1 inh 10.1*, ADAM17 inh 2.1, ADAM10 inh -1.0, PLCb3 inh 6.5, DDE Tn6 FP inh -2.0, Tn7 DDE FP -1.6, PLCgamma1 ctr -3.7 and PLCbeta3 conf -2.0.
Cc1ccc(C(=O)OCC(=O)Nc2ccccc2C(F)(F)F)cc1S(=O)(=O)N1CCCCC1 was read as PLC-gamma1 inh 9.8*, ADAM17 inh 0.9, ADAM10 inh 4.8, PLCb3 inh -4.1, DDE Tn6 FP inh -7.7, Tn7 DDE FP 2.2, PLCgamma1 ctr 2.9 and PLCbeta3 conf 4.6.
`CCCCNC(=O)C1CCCN1C(=O)Nc1cc(C)cc(C)c1` (centres undefined) gave PLC-gamma1 inh 0.4, ADAM17 inh 1.5, ADAM10 inh -0.8, PLCb3 inh -1.5, DDE Tn6 FP inh 6.2 and Tn7 DDE FP 9.1.
`Cc1ccc(SCCNC(=O)c2ccccc2)cc1` gave PLC-gamma1 inh 1.0, ADAM17 inh -2.5, ADAM10 inh 3.1, PLCb3 inh 2.7, DDE Tn6 FP inh 5.2 and Tn7 DDE FP -6.2.
O=C(CCCN1C(=O)/C(=C/c2ccco2)SC1=S)Nc1ccccc1C(=O)O was read as PLC-gamma1 inh -0.4, ADAM17 inh -5.4, ADAM10 inh -8.2, PLCb3 inh -29.0, DDE Tn6 FP inh -3.3 and Tn7 DDE FP -2.9.
`Nc1nonc1OCCOCCOCCOc1nonc1N` gave PLC-gamma1 inh -0.1, ADAM17 inh -2.8, ADAM10 inh 2.7, PLCb3 inh 1.7, DDE Tn6 FP inh 0.1 and Tn7 DDE FP 5.1.
CC(OC(=O)c1cc2c(s1)CCCCC2)C(=O)NC(N)=O (centres undefined) was read as PLC-gamma1 inh 0.1, ADAM17 inh -2.4, ADAM10 inh -0.8, PLCb3 inh -0.4, DDE Tn6 FP inh -0.7 and Tn7 DDE FP 3.7.
For C#Cc1cccc(OC[C@@H](O)CN2CCC(C(O)(c3ccccc3)c3ccccc3)CC2)c1 the results were PLC-gamma1 inh 5.7, ADAM17 inh 1.7, ADAM10 inh 6.0, PLCb3 inh 0.6, DDE Tn6 FP inh 2.7 and Tn7 DDE FP -9.6.
`CN1C(=O)N(CC(=O)Nc2cccc(S(=O)(=O)N(C)c3ccccc3)c2)C(=O)C12CCCCC2` gave PLC-gamma1 inh 14.3*, ADAM17 inh 4.2, ADAM10 inh 7.2, PLCb3 inh -0.2, DDE Tn6 FP inh -7.8, Tn7 DDE FP -8.9, PLCgamma1 ctr -3.9 and PLCbeta3 conf -2.6.
Screening COc1cccc(COCCN2CCN(S(=O)(=O)c3ccc(C)cc3)CCC2=O)c1 returned PLC-gamma1 inh 12.2*, ADAM17 inh 8.1, ADAM10 inh 6.8, PLCb3 inh 9.9, DDE Tn6 FP inh -6.2, Tn7 DDE FP -5.3, PLCgamma1 ctr -6.6 and PLCbeta3 conf -4.5.
Screening Cc1cccc2c(N=NC(=O)C(C)n3cnc4ccccc4c3=O)c(O)[nH]c12 (centres undefined) returned PLC-gamma1 inh 0.4, ADAM17 inh -2.3, ADAM10 inh -2.0, PLCb3 inh -5.0, DDE Tn6 FP inh 4.5 and Tn7 DDE FP -2.0.
COC(=O)C[C@H]1CC[C@@H]2[C@H](COc3ccc(NC(=O)c4cccc(Cl)c4)cc3C(=O)N2C)O1 was read as PLC-gamma1 inh 3.8, ADAM17 inh -2.8, ADAM10 inh 0.2, PLCb3 inh 4.1, DDE Tn6 FP inh 1.5 and Tn7 DDE FP -4.9.
`COC(=O)c1cc(NC(=O)NC2CCCCN(Cc3cccc(Cl)c3)C2=O)cc(C(=O)OC)c1` (centres undefined) gave PLC-gamma1 inh -0.6, ADAM17 inh -0.6, ADAM10 inh -6.6, PLCb3 inh -1.2, DDE Tn6 FP inh 2.4 and Tn7 DDE FP 0.1.
Screening Cc1nc2sccn2c(=O)c1S(=O)(=O)Nc1ccc(N2CCN(C(=O)C(C)C)CC2)cc1 returned PLC-gamma1 inh 12.2*, ADAM17 inh 5.9, ADAM10 inh 4.6, PLCb3 inh 5.7, DDE Tn6 FP inh 3.4, Tn7 DDE FP -4.1, PLCgamma1 ctr -4.7 and PLCbeta3 conf -0.4.
For CCc1nc(SCC(=O)NCc2ccc(F)cc2)c2c(=O)n(C)c(=O)n(C)c2n1 the results were PLC-gamma1 inh 46.3*, ADAM17 inh -4.0, ADAM10 inh -9.9, PLCb3 inh 2.9, DDE Tn6 FP inh 8.1, Tn7 DDE FP 6.7, PLCgamma1 ctr -8.6 and PLCbeta3 conf -3.8.
